Wee1 stabilizer = Wee1 degradation inhibitors, primary screen, cell-based, HeLa, Wee1K328M-luciferase, luminescence. Wee1-like protein kinase (Homo sapiens), P30291. HeLa Luc-Wee1K328M stability; 100% = proteasome inhibitor MG132 effect. reporter increase, % at 5 µM. 220,000 tested, 1.2% active. AID 1321, 2008;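 active = activation above the mean of all tested compounds plus 3 SD, set per screening run, cut at about 8.8% in these data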;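 also: cells exposed to compound for 20 h before luminescence read; 0% = DMSO alone and 100% = MG132 at 30 µM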
Target sequence (P30291 whole entry K328M): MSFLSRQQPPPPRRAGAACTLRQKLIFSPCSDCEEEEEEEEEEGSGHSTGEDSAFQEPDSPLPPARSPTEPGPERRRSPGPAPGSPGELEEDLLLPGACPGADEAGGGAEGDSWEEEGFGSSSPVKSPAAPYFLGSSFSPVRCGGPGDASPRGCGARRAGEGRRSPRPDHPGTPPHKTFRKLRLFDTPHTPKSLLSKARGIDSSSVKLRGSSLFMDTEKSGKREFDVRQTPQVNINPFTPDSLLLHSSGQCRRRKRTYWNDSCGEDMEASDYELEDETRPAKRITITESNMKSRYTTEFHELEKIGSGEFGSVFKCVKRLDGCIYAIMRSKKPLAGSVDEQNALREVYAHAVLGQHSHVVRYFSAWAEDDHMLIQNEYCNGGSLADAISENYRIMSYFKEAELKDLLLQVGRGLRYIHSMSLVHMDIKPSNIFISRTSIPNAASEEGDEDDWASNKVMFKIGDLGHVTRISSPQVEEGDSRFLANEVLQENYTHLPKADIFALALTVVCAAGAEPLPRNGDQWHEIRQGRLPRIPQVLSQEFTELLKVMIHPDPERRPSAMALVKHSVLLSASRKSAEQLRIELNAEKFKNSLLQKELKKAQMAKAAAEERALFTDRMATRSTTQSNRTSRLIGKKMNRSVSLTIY
PKD1 kinase inh = inhibitors of human PKD1 kinase, biochemical, fluorescence polarization; 200,000 tested, 0.056% active; AID 797, 2007; PKD1 kinase fluorescence polarization assay; inhibition, % (concentration not given with the values)
Lmaj promast = Leishmania major promastigote growth inhibition, primary screen | 200,000 tested, 9% active | Leishmania major promastigotes, resazurin fluorescence viability | inhibition, % at 10 µM;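 also: promastigotes grown with compound for 44 hours at 28 °C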
CHOP inh = inhibitors of CHOP promoter induction, primary screen, cell-based, unfolded protein response, luciferase reporter; CHO-K1 CHOP-promoter luciferase, tunicamycin-induced, 15-18 h; inhibition, % at 10 µM; 220,000 tested, 3.8% active; AID 2732, 2010;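 active = compounds that reduced the stress-induced luciferase reporter signal by more than about 70% of percent inhibition, limit read from the data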;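 also: 0% = tunicamycin plus vehicle and 100% = wells without tunicamycin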
Rad51 HR inh = human RAD51 strand exchange inhibitors, primary screen, biochemical, fluorescence | hRad51 DNA strand exchange, fluorescence dequenching | inhibition, % at 10 µM | 200,000 tested, 0.085% active | AID 1385, 2008;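 active = inhibition above 40% at the single screening dose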;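 also: 0% = DMSO control wells and 100% = blanks with heterologous ssDNA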
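Test system – preformed human Rad51 ssDNA filaments · Reagent – Donor/quencher-labelled 47-bp dsDNA substrate · Incubation – 37 °C 15-min filament assembly, 30-min compound preincubation, 15-min exchange · Signal – FRET fluorescence dequenching, excitation 485 nm, emission 520 nm · Read-out – percent inhibition from fluorescence, normalised to plate control and blank means · Benchmarks – plate control and blank wells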
Arbovirus inh = antivirals against arbovirus infection, primary screen, cell-based, full library, 10K replicate subset. arbovirus infection cell-based antiviral screen. inhibition, % at 10 µM. 200,000 tested, 0.37% active. AID 1251, 2008; in the data active = inhibition above about 30%
* hit, by the source's call; / = no result given. Hits are enriched below; roughly 12% of the tested compounds scored in any of these assays. Rule as the data show it, unless noted: active = inhibition above about 50%; inactive = the rest.

SMILES	Wee1 stabilizer	PKD1 kinase inh	Lmaj promast	CHOP inh	Rad51 HR inh	Arbovirus inh
CCCCn1c(N)c(N(CC)C(=O)C(c2ccccc2)c2ccccc2)c(=O)[nH]c1=O	-3	-1	-4	-8	6	5
C=CCc1cc(C=O)cc(OCC)c1OCc1ccc(Cl)cc1	2	3	86*	71*	/	-11
CCOC(=O)C1=C(COC(=O)C2(C)CC2(Cl)Cl)NC(=O)NC1c1ccccc1 (stereo not drawn)	1	-6	9	0	1	1
O=C(Nc1cc(Oc2ccccc2)cc([N+](=O)[O-])c1)C12CC3CC(C1)CC(n1cnc(Cl)n1)(C3)C2	-1	2	80*	27	5	-8
CC1(C)C(=O)Nc2ccccc2N1C(=O)COC(=O)c1ccc(Cl)c(S(=O)(=O)NCc2ccccc2)c1	-1	13	99*	9	-7	-1
CCOC(=O)C1=C(N)Oc2cc(C)n(CCc3ccc(OC)c(OC)c3)c(=O)c2C1c1cccnc1 (stereo not drawn)	8	-10	94*	34	0	-2
Cc1cccc(OCC(=O)N/N=C/CC(C)c2ccccc2)c1C (stereo not drawn)	1	3	-8	77*	5	-8
COc1ccc(/C=C/c2c([N+](=O)[O-])c(=O)n(C)c(=O)n2C)cc1O	-2	-5	90*	8	-11	-1
Nc1c(C(=O)NCCN2CCOCC2)c2nc3ccccc3nc2n1-c1ccc2c(c1)OCO2	2	-11	22	12	-5	-4
CCCC(=O)NC(=S)Nc1ccc(N2CCOCC2)c(Cl)c1	0	14	60*	32	6	4
CC(C)[C@@H](N)C(=O)N/N=C/c1ccc2ncccc2c1	18*	/	/	10	9	/
Cc1cc(C)cc(NC(=O)Nc2ccc3c(c2)N(C)C(=O)CS3)c1	-2	5	12	87*	7	0
CCc1ccc(S(=O)(=O)NC(=S)NC2CCCCC2)cc1	1	-2	-1	17	/	7
C[C@H]1[C@H](C)CC[C@]2(C)CC[C@]3(C)C(=CC[C@@H]4[C@@]5(C)CC[C@@H](O)[C@](C)(C(=O)O)[C@@H]5CC[C@]43C)[C@H]12	/	/	/	1	3	/
Cc1ccc(NC(=S)N(CCCN2CCOCC2)Cc2ccccn2)cc1	2	-1	1	5	-4	-5
O=C1CCCC2=C1C(c1ccccn1)Nc1ccc(C(=O)c3ccccc3)cc1N2 (stereo not drawn)	1	-8	67*	3	7	2
CCOC(=O)N1CCN(C(=O)CC(C(=O)N2CCc3ccccc32)n2ccnc2)CC1 (stereo not drawn)	-2	-6	83*	-21	-2	-5
CC(=O)Nc1nnc(-c2ccc(Cl)s2)o1	0	-15	-2	12	6	3
NC(=S)N/N=C1\CC(n2nnn(-c3cccc(Cl)c3)c2=S)C2COC1O2 (stereo not drawn)	-1	0	6	14	10	12
O=C(COC(=O)c1ccc2c(c1)C(=O)N(c1cccc3ncccc13)C2=O)c1ccc(Cl)cc1	-2	-2	-9	87*	10	4
CCOc1ccc2ncc(C(=O)c3ccc(OC)cc3)c(N3CCN(CC)CC3)c2c1	-2	-5	31	63	-6	-6
Cc1ccc2nc(-c3ccccn3)c(Nc3ccccc3C)n2c1	-3	-3	100*	77*	-9	-27
CC(=O)COC(=O)CNC(=O)c1ccc(Br)cc1	-1	0	-6	-12	1	13
COc1ccc(/C=N/NC(=O)OC(C)(C)C)cc1OC	5	1	-6	-1	4	-2
Cc1ccccc1Nc1nc(-c2sc(NC(=O)c3ccco3)nc2C)cs1	-2	-9	48	32	4	19
SMILES	Wee1 stabilizer	PKD1 kinase inh	Lmaj promast	CHOP inh	Rad51 HR inh	Arbovirus inh
CCOC(=O)c1c(C)[nH]c(C(=O)N2CCN(c3ccc(OC)cc3)CC2)c1C	-2	3	-5	34	-7	1
CC(Nc1c([N+](=O)[O-])c(=O)oc2ccccc12)C(Cl)c1ccccc1 (stereo not drawn)	-2	-9	56*	-39	-3	-2
Cc1cccc(N2C(=O)C(Oc3ccc(Cl)cc3Cl)C2C=O)c1C (stereo not drawn)	-3	-6	100*	18	5	-20
Cc1cc(C(=O)COC(=O)c2ccc(CO)cc2)c(C)n1CC1COc2ccccc2O1 (stereo not drawn)	6	-11	55*	27	-4	-4
Cc1ccc(S(=O)(=O)NNc2ccccc2)c(C)c1	1	-4	16	-26	/	-6
Cc1ccc2[nH]c(=O)c(CN(CCCN(C)C)C(=O)Nc3ccc(Cl)cc3)cc2c1	3	-7	90*	1	-6	-42
Cn1c(=O)n(Cc2ccccc2)c(=O)c2c1nc1n2CCCN1Cc1ccccc1	1	-2	-5	46	-2	2
C=CCNC(=S)Nc1ccc2cn[nH]c2c1	0	/	/	17	11	/
CCn1c(SC)nnc1-c1sc2cc(Cl)ccc2c1Cl	7	-1	87*	66	2	1
COC(=O)c1ccccc1NC(=O)CN1CCC(n2nnc3cc(C(F)(F)F)ccc32)CC1	-1	1	15	37	/	32*
COC(=O)c1ccc(CSc2nc3ccccc3c(=O)n2-c2ccc(OC)c(OC)c2)o1	-1	-1	97*	20	-5	15
S=C(NCCc1ccccc1)NC1CC2CCC(C1)N2Cc1ccccc1 (stereo not drawn)	-3	1	94*	32	7	-13
O=C1C(Cl)=C(NCCc2ccccc2)C(=O)N1CCc1ccccc1	6	-2	-7	48	3	4
COc1ccc(C(=O)Oc2ccc3oc(=O)sc3c2)cc1	3	-1	-7	51	2	-1
Clc1ccc(-c2n[nH]c3c2CCCC3)cc1	-2	-1	-5	51	/	5
O=S(=O)(c1ccc(Cl)cc1)N(CCCN1CCOCC1)Cc1cccs1	-4	-1	68*	17	17	12
O=[N+]([O-])c1ccccc1/C=N/Nc1nccnc1Cl	4	-16	-5	2	6	-3
Cc1ccc(C(=O)Nc2ccccc2N2CCN(C(=O)C(C)C)CC2)cc1	2	11	9	17	4	-4
Cc1ccc(S(=O)(=O)c2nc(NCCN(C)C)sc2Cl)cc1	-1	1	89*	8	-2	-1
COc1ccc(NC(=O)CCOc2ccccc2)cc1	4	-7	-1	-22	0	10
CN(C)C=NC(=O)c1cc(C(=O)c2ccc(Cl)cc2Cl)c[nH]1	3	8	-3	40	6	13
C=CCOC(=O)C1=C(C)NC(=S)C(C#N)(CC=C)C1c1ccccc1Cl (stereo not drawn)	-3	/	/	23	13	/
COC(=O)C1=C(Nc2cc(Cl)cc(Cl)c2)CSC1	5	/	/	17	-3	/

Source: PubChem (several laboratories)
